Test results taken from ChEMBL document CHEMBL1155223, “2-Phenylpyrazolo[4,3-d]pyrimidin-7-one as a new scaffold to obtain potent and selective human A3 adenosine receptor antagonists: new insights into the receptor-antagonist recognition” (J Med Chem, 2009).
pIC50, pKi: −log10 of the molar value.

Experiments:
[1] = target: T1, Adenosine receptor A1 (Homo sapiens) (UniProt P30542); experiment: Inhibition of [125I]DPCPX binding to human cloned adenosine A1 receptor expressed in CHO cells at 1 uM after 120 mins by scintillation counting; assay type: cell-based; settings: in the assay text read “[3H]DPCPX” for “[125I]DPCPX”
T1 sequence (whole entry): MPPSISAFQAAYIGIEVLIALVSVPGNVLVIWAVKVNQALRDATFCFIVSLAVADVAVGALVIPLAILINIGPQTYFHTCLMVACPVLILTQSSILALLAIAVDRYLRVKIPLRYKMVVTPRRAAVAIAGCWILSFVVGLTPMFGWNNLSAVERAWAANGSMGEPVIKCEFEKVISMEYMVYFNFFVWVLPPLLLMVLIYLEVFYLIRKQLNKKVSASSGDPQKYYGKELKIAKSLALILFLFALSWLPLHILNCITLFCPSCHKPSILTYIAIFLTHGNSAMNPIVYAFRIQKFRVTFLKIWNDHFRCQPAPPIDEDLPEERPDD
In short: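 Membranes from hA1 CHO (50 μg protein) with [3H]DPCPX 1 nM, 50 mM Tris-HCl pH 7.4, 120 min at 25 °C; nonspecific binding defined by 10 μM CHA. Percent inhibition at 1 μM test compound.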

[2] = target: T2, Adenosine receptor A2b (Homo sapiens) (UniProt P29275); experiment: Antagonist activity at human adenosine A2B receptor expressed in CHO cells assessed as inhibition of NECA-stimulated [3H]cAMP production at 1 uM by scintillation counting; assay type: functional, cell-based
T2 sequence (whole entry): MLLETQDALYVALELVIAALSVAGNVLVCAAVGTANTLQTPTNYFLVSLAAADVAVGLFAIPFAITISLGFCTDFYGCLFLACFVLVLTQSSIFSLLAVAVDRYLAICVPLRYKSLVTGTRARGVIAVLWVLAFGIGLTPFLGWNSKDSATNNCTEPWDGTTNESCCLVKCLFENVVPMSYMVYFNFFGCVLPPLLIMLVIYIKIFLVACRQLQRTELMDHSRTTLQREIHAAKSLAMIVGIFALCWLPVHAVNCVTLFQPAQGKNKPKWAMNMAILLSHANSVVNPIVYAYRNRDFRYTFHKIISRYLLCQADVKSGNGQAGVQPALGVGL
In short: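 Suspended CHO cells stably expressing hA2B (1 × 10⁶ cells/assay) in buffer with adenosine deaminase 2 IU/mL and Ro 20-1724, preincubated 10 min at 37 °C, pH 7.4. Stimulated with NECA 200 nM; compound at 1 μM; percent inhibition reported. Stopped with cold 6% TCA, ether-extracted, cAMP quantified by [3H]cAMP competition with beef adrenal binding protein.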

[3] = target: T3, Adenosine receptor A3 (Homo sapiens, UniProt P0DMS8); experiment: Displacement of [125I]AB-MECA from human cloned adenosine A3 receptor expressed in CHO cells after 120 mins by scintillation counting; assay type: cell-based
T3 sequence (P0DMS8 whole entry): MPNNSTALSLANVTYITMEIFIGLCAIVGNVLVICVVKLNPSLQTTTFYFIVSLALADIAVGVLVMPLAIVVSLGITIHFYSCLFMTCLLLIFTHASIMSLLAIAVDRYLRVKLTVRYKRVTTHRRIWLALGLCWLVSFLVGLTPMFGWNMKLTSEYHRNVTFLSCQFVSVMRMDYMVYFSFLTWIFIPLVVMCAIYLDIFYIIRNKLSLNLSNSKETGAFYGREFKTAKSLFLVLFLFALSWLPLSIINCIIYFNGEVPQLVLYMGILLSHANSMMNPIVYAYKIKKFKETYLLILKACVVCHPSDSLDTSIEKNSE
In short: (§1)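 hA3 CHO membranes (50 μg protein) incubated with [125I]AB-MECA 0.5 nM in 50 mM Tris-HCl, 10 mM MgCl2, 1 mM EDTA, pH 7.4, 120 min at 4 °C; six to eight ligand concentrations. Nonspecific binding with 1 μM AB-MECA. Ki via Cheng–Prusoff, mean ± SEM of four assays in duplicate; percent inhibition given at 1 μM.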

[4] = target: Adenosine receptor A2a (Homo sapiens) (UniProt P29274); experiment: Inhibition of [125I]Z241385 binding to human cloned adenosine A2A receptor expressed in CHO cells at 1 uM after 120 mins by scintillation counting; assay type: cell-based
Adenosine receptor A2a (Homo sapiens), sequence (P29274 whole entry): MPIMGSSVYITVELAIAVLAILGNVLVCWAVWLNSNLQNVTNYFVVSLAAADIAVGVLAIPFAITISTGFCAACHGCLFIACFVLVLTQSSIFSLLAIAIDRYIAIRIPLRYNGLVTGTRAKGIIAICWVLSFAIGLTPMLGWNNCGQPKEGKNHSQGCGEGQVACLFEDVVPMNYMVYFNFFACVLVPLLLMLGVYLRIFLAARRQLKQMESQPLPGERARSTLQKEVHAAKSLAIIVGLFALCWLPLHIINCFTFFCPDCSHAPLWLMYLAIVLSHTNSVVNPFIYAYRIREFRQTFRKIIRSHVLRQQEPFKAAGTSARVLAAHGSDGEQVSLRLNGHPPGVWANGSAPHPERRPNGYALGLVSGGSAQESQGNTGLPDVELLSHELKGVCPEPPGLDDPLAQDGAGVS

[5] = target: T3, Adenosine receptor A3; experiment: Antagonist activity at human cloned adenosine A3 receptor expressed in CHO cells assessed as inhibition of Cl-IB-MECA-inhibited [3H]cAMP production by scintillation counting; assay type: functional, cell-based
In short: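 hA3-transfected CHO cells (1 × 10⁶ cells/assay), preincubated 10 min at 37 °C with adenosine deaminase 2 IU/mL plus Ro 20-1724, pH 7.4; forskolin 1 μM and Cl-IB-MECA 100 nM present. Stopped with cold 6% TCA; cAMP measured by [3H]cAMP binding-protein competition. IC50 from sigmoid nonlinear regression, mean ± SEM of four experiments; single-point data at 1 μM as percent inhibition.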

[6] = target: T4, Adenosine receptor A3 (Homo sapiens) (UniProt P0DMS8); experiment: Inhibition of [125I]AB-MECA binding to human cloned adenosine A3 receptor expressed in CHO cells at 1 uM after 120 mins by scintillation counting; assay type: cell-based; in short: as §1
T4 sequence (whole entry): T3 sequence (P0DMS8 whole entry)

[7] = target: T4, Adenosine receptor A3 (Homo sapiens); settings: CHO, 1 uM

Compound | inhibition [1] | inhibition [2] | pKi [3] | inhibition [4] | pIC50 [5] | inhibition [6] | inhibition [7]
Cc1nc2cn(-c3ccccc3)nc2c(=O)[nH]1 | 9% | 2% | 7.80 | 1% | 7.06 |  | 
COc1ccc(-n2cc3nc(C)[nH]c(=O)c3n2)cc1 | 5% | 2% | 8.92 | 1% | 8.28 |  | 
Cc1cccc(-n2cc3nc(C)[nH]c(=O)c3n2)c1 | 4% | 2% | 7.14 | 1% | 6.45 |  | 
COc1ccc(-n2cc3nc(-c4ccccc4)[nH]c(=O)c3n2)cc1 | 1% | 5% |  | 1% |  | 16% | 
Nc1nc(NCCc2ccc(O)cc2)nc2nc(-c3ccco3)nn12 |  |  |  |  |  | 5% | 2%
COc1ccc(-n2cc3nc(Cc4ccccc4)[nH]c(=O)c3n2)cc1 | 10% | 4% | 6.60 | 1% | 6.07 |  | 
O=c1[nH]cnc2cn(-c3ccccc3)nc12 | 1% | 3% | 6.73 | 1% | 6.14 |  | 
CCc1nc2cn(-c3ccccc3)nc2c(=O)[nH]1 | 11% | 1% | 7.28 | 6% | 6.61 |  | 
CCc1nc2cn(-c3ccc(OC)cc3)nc2c(=O)[nH]1 | 1% | 5% | 7.85 | 1% | 7.20 |  | 
Cc1ccc(-n2cc3nc(C)[nH]c(=O)c3n2)cc1 | 1% | 4% | 8.00 | 1% | 7.34 |  | 
O=c1[nH]c(Cc2ccccc2)nc2cn(-c3ccccc3)nc12 | 11% | 4% | 6.05 | 1% |  |  | 6%
O=c1[nH]c(=O)c2nn(-c3ccccc3)cc2[nH]1 | 4% | 2% |  | 5% |  | 12% | 
COc1ccc(-n2cc3nc[nH]c(=O)c3n2)cc1 | 2% | 3% | 7.27 | 1% | 6.57 |  | 
O=c1[nH]c(-c2ccccc2)nc2cn(-c3ccccc3)nc12 | 22% | 4% |  | 10% |  | 10% | 
